Experimental data from the EternaBench riboswitch data.

System: MS2 coat protein
Assay: apparent Kd, MS2 coat protein; higher = weaker binding; RNA-MaP array; FMN 200 µM where present
Summary of the method: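 Each design was made on Illumina sequencing-chip clusters by stalled E. coli RNA polymerase and titrated with SNAP-549-labelled MS2 coat protein from 0.7 or 1.5 nM, doubling to 3 µM, in the absence and then the presence of constant ligand. The buffer was 100 mM Tris-HCl pH 7.5, 80 mM KCl, 4 mM MgCl2, BSA, DTT, yeast tRNA and Tween-20. The apparent Kd is the median of filtered per-cluster fits of binding curves, with green signal normalised to red-channel RNA signal and control-cluster median Fmax.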

[1] = designed as: OFF switch for flavin mononucleotide, no ligand
[2] = ligand present: flavin mononucleotide, designed as: OFF switch for flavin mononucleotide
[3] = designed as: ON switch for flavin mononucleotide, no ligand
[4] = ligand present: flavin mononucleotide, designed as: ON switch for flavin mononucleotide

Sequence	apparent Kd [1] [nM]	apparent Kd [2] [nM]	apparent Kd [3] [nM]	apparent Kd [4] [nM]
UUCGUGCAGCUUUGCUGUAUGCGUACAUGAGGAUCACCCAUGUAGGAUAUGGUAGGCUUUGCUUACUAGAAGGAUAGUGUGAUC	97	40.3		
UCCCAGUAAGGAUAUCAGGCAAGUCUCCGGGAGCUUAGUCGUGAGAAGGUACAUGAGGAUCACCCAUGUGAUUG	58	211		
GUGCACAUUCGAGGAUAUCGGAGAGGACUCCUUCGAGAAGGCGAUUCGUGCCGUGUUAUUCUGGACAUGAGGAUCACCCAUGUG			45	28.7
AUCUUGAGAGGAUAUACAUGAGGAUCACCCAUGUUUCUAACACCAUGCGGUCAUUUGCGUAGAAGGCUCGUCCG	19.9	34.1		
UGUUACUAGGGAGGAUAUGGGAAGAUACAUGAGGAUCACCCAUGUUUAAGAAUGCCGAGAGGCAACUAGAAGGCCCUAGUACCU			354	23.1
GCCGGGUAGGCAGGAUAUCCUCGCGCAAACACAUGAGGAUCACCCAUGUACACAAAACGUGAUAUGGAGAAGGGCCGACCCGCA			26.6	5.28
AACAGUACAGGAUAUACAUGAGGAUCACCCAUGUGAUAUUUAAGUGGCGUACCACAAAGUAGAAGGGUACUGGA	21.9	85.6		
GAUCGACCUGAGAAGGCACAUGAGGAUCACCCAUGUUGAACCAUACAUGCCACAAAGUGGCAGUGUGAGGAUAUCAGGUCGAUC	5.81	8.34		
CCAUGACAAAGUCAUGGAUAACGAACAUGAGGAUCACCCAUGUAGGAUAUGCUACUCAAAGAGUAGCAGAAGGACAUGUGCCUU	36.1	263		
UACAUGUGAGGAUAUGUACGAAGCCCGGCUGGGCCUCGCAGGCAGAAGGCACAUGAGGAUCACCCAUGUGACCG	15.9	53.4		
GGUAGACAAAGUCUACCAAUACGAACAUGAGGAUCACCCAUGUAGGAUAUGCUACUCAAAGAGUAGCAGAAGGACAUGUGUCUU	29.5	160		
GCGUCAGGAGGAUAUACAUGAGGAUCACCCAUGUAACACGGGAUAGUAGUAUAGUAGAGUAGAAGGCCUAUAGU	37.5	46		
GUUGUGUGAGGAUAUGCCUGGCCGUGUGGCCGGAUUGGGUGGCAGAAGGUACAUGAGGAUCACCCAUGUACGGG	90.6	70		
AUGAGUGUAAUGAUUGAGCCACUGCAGGAUAUCACAUGAGGAUCACCCAUGUGUCAGCCUCGGAGUGAGAAGGGCGGUUUCUUA	5.38	10.6		
GAGUAGUUAAAAGGAUAUUGAUUAUUGUAGGAUCAAGAAGGUUUUAACAUGAGGAUCACCCAUGUAGGACUAUUCCUGUGAAAA			15.6	12.7
GUCAGCUCGUGAGGAUAUACGUCACUGCUUCGGCAGUGAAAUUUCCUCACAUGAGGAUCACCCAUGUAGAAGGCACGAGCUGAU	11.5	208		
UGAGUGUGAGGAUAUAUGGUAGGGAUGAAGGGAUAGAAUUAGUAGAAGGUACAUGAGGAUCACCCAUGUUAGGA	24.4	21.9		
GACAUUGGCAAGAAGGCAAACAUGAGGAUCACCCAUGUUCUGUAUGUAUAUUGAGGAUAUUGCCAAUGUAUGUGGAUCACCCAA	9.44	8.28		
AAAUUUUGUCAAGGAUAUGUAUAAUUGAGUUGAAAACAUGAGGAUCACCCAUGUAUAUGGUGGGAACAGAAGGUGAAUAAGUAA	195	151		
AGAAAUUAGUGAGGAUAUGCAUAAUGUGUAGCUGCAGAAGGCACGGACCACAAGACAUGAGGAUCACCCAUGUGGUAUAUAGAU	25.9	29.3		
UUAUGGCUAGGAUAUGCACGUGCAUGUUCAAGUCAAAGAAGACAUGAGGAUCACCCAUGUAGAAGGAGCGAUAA	28.8	21.2		
AGUUGGCGAGGAUAUACAUGAGGAUCACCCAUGUGAAAUAUAAGAGUGAGGAAGAAAAGUAGAAGGCGCUGACA	99.8	130		
GACAAACAUGAGGAUCACCCAUGUUCAGACGAACAAGGAUAUGUGUGGAAACCAUACUAUACAGAAGGUGUCUGUC			48.6	31.1
AUCAGCUCGUCAGGAUAUACGUCACUGCGUCGGCAGUGUGGUAAGAUCACAUGAGGAUCACCCAUGUAGAAGGGACGAGCUGAU	14.4	280		

Sequence	apparent Kd [1] [nM]	apparent Kd [2] [nM]	apparent Kd [3] [nM]	apparent Kd [4] [nM]
UUGGACCUCGUAGGAUAUGUAGGAUAUUCCUACAUGAGGAUCACCCAUGUUGACAUGGAAGAAGGACAGAAGGACGAUGUCCAU			311	5.32
CUAUGGGCAGGAUAUGCAUAUCGGGAGUGGUCGCAAGCGUUACAUGAGGAUCACCCAUGUAGAAGGGCCGCGUC	18.9	20.4		
AACACGUGAGGAUAUACAUGAGGAUCACCCAUGUUGGUACAAUCCUGUCCGACUAUCCGUAGAAGGCAUUGACU	38.7			
CUUAGACAUGAGGAUCACCCAUGUGAGGAUAUGAUGCGAUCGUGCUGACAUGAUCGCAUCAGAAGGCACAUAUG	145	322		
CAGCUGAAUGUGAGGAUAUGUCUAGCCUCGGCUAGACAGAAGGCACAUGAGGAUCACCCAUGUCUCAACAGCUG	38.8	675		
ACGCUUUGGGAGAAGGUACGUGAAGUAUUAUCCACAUGAGGAUCACCCAUGUAAGGAUAUCCCGGCGUGAAAUAGGCUACAGCA	4.77	11.3		
UCGUACAUUCGAGGAUAUCGGUGAUAUAUAUUACGAGAAGGCGAUUGUUUGUUUUACGCCUUAGACAUGAGGAUCACCCAUGUA			77.7	55.2
UAGGUACAUGAGGAUCACCCAUGUGGGUCGGUCACAGGAUAUCGCCGUGGGCCCAGGCGGCGAGAAGGGUGCCGGU			277	34.8
AUACUUAAUGAAGGAUAUCUCAGCAUAAACCUGAGAGAAGGUCAUUGUUACAUGAGGAUCACCCAUGUUGUAGUUAAUGGGUAA	421	413		
UUUUAACAUGAGGAUCACCCAUGUGAGGAUAUCGAAAUUUAUAUUUAUAUUUAUAAAACGAGAAGGCACAUUUU	103	119		
GGCGCAUUUGUGGCGUAUAGGUCGAAGGAUAUCACGUGCCGCCUAGUACAUGAGGAUCACCCAUGUGAGAAGGUCGAACUUAAC	19.3	83.5		
CACUGCAAUGUAGGAUAUCGACUGGAAUACAGUCGAGAAGGACAUGAGGAUCACCCAUGUACUAUGAGUGAAUAAUAAGCAGUG	88.9	834		
AAGGUGUAAGGAUAUGCUGCUCGUCACUUGCGUGAUGAGUAGCAGAAGGUACAUGAGGAUCACCCAUGUAAAAA	27.9	34.6		
CCACGUCCCAUUAACAUGAGGAUCACCCAUGUCAAAAGACAUGAGGAUAUGGUACCUAAUUGGUACCAGAAGGCAUGGACGUGG			691	114
UAGUAGAUCCGAGGAUAUACAAUCCGGAAACGGUACAUGAGGAUCACCCAUGUAGAAGGCGGAUCUACAGGUACUAAAGUACCU	5.12	7.93		
GCCUCGCUGUGAGGAUAUUACGCCUACCGGCAAAAUGCGGUUUCAGGUCCGUAAGAAGGCACAUGAGGAUCACCCAUGUAAGAA	26.7	213		
ACAUGAGGAUCACCCAUGUAUUACAUGGUUAAGUUUAUUAACAGAAGGCGAAAUUACCACUUUUUCGAGGAUAUGUAUUCUAUU	35.7	60.8		
UGACUCGGAGGAUAUACAUGAGGAUCACCCAUGUUUGCCGGCCGCCGAGUAACCUGGUGUAGAAGGUCGAGUGU	20.4	18.9		
UGUCGGAGCAAAGGAUAUUACAUGAGGAUCACCCAUGUAUGAACCAAUAGCUGGAAACAGCAAUGUAAGAAGGCUGCUCCGACA	4.79	5.81		
UUAUGAGAGCAGGAUAUCUUAUUUUUUUUUUAUGGAGAAGGGCUCACAUGAGGAUCACCCAUGUGGUCCUAGAU	27.9	54.4		
AUAUCUAUGUAAGGAUAUAGAUGAUAUACGCCUCCGACAUGAGGAUCACCCAUGUUAUAUUUUGUCUAGAAGGUACAUUGUCGG			168	170
AAGGAUAGAGGAUAUACAUAGAUACAGAUUCGUGUAGUCCUACAUGAGGAUCACCCAUGUAGAAGGCUAUCCUA	11.8	22.9		
GGCACCAUCACAGGAUAUGCUUUCCUUUGGGAAGCAGAAGGGUGUAACAUGAGGAUCACCCAUGUGGUGCCAGGGCGUGAGCCC			164	14
AAGCGAGGGACAGGAUAUGCGGCGAAAUUCUCCGCAGAAGGGUCGACAUGAGGAUCACCCAUGUCCUUACGCUCCAAGUAGAGG			324	467
